From ChEMBL document CHEMBL1147223, “Saponins from Cussonia bancoensis and their inhibitory effects on nitric oxide production” (J Nat Prod, 2003)

Legend:
RAW264.7 [1] = test: Cytotoxicity against LPS-stimulated mouse RAW264.7 cells by Griess method; format: cell-based
RAW264.7 [2] = test: Inhibition of LPS-induced nitric oxide production in mouse RAW264.7 cells by Griess method; format: functional, cell-based
Summary of the method: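 RAW 264.7 murine macrophages were grown in DMEM with 10% FBS, penicillin and streptomycin at 37 °C under 5% CO2, then stimulated with LPS for 24 h. Nitrite in the medium was measured by Griess reaction (sulfanilamide/naphthylethylenediamine, 10 min at room temperature, A550) against a NaNO2 standard curve. IC50 is the concentration giving a 50% decrease in NO; values are the mean of four independent experiments.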

| SMILES | IC50 (RAW264.7 [1]) | IC50 (RAW264.7 [2]) |
| --- | --- | --- |
| C[C@H]1[C@H](C)CC[C@]2(C(=O)O)CC[C@]3(C)C(=CC[C@@H]4[C@@]5(C)CC[C@H](O[C@@H]6OC[C@H](O)[C@H](O)[C@H]6O)[C@@](C)(CO)[C@@H]5CC[C@]43C)[C@H]12 | 124 µM | 47.9 µM |
| C[C@H]1[C@H](C)CC[C@]2(C(=O)O)CC[C@]3(C)C(=CC[C@@H]4[C@@]5(C)CC[C@H](O[C@@H]6O[C@H](CO)[C@@H](O)[C@H](O)[C@H]6O)[C@@](C)(CO)[C@@H]5CC[C@]43C)[C@H]12 | 126 µM | 22.1 µM |
| C[C@H]1[C@H](C)CC[C@]2(C(=O)O)CC[C@]3(C)C(=CC[C@@H]4[C@@]5(C)CC[C@H](O)C(C)(C)[C@@H]5CC[C@]43C)[C@H]12 [URSOLIC ACID] | 58.5 µM | 46.9 µM |
| CC(=N)NCCCC[C@H](N)C(=O)O [L-NIL] | > 200 µM | 18.6 µM |
| C[C@H]1[C@H](C)CC[C@]2(C(=O)O)CC[C@]3(C)C(=CC[C@@H]4[C@@]5(C)CC[C@H](O)[C@@](C)(CO)[C@@H]5CC[C@]43C)[C@H]12 | 11 µM | 2.6 µM |
